# Screening results (PubChem)
# This excerpt belongs to a sample that is enriched for hits.
# UPR CHOP act: activators of apoptotic arm of unfolded protein response (CHOP); CHO-CHOP luciferase reporter, UPR activation, luminescence; percent of tunicamycin response over DMSO baseline; activation, % at 10 µM; 330,000 tested, 0.34% active;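 active means at 10 µM dose, activation of 40% or more, normalized to positive control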;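 further: 100% = tunicamycin at 10 µg/mL and 0% = DMSO alone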
#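 System: CHO-CHOP luciferase reporter cell line; amount: 500 cells/well; buffer or medium: F12 medium containing 10% fetal bovine serum; incubation: 6 h compound exposure at 37 °C after overnight seeding; measured by: luciferase luminescence after 10 min with Steady-Glo reagent; evaluation: % reporter activation, DMSO baseline versus tunicamycin full activation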
# UPR XBP1 act: adaptive UPR (XBP1) activation; activation, % at 20 µM; 330,000 tested, 0.33% active; CHO-XBP1 luciferase reporter, IRE1-XBP1 UPR activation, luminescence; percent of tunicamycin response, DMSO as zero;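 active means versus positive control, 20 µM dose yields 30% or more activation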;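 further: 100% = tunicamycin at 10 µg/mL and 0% = DMSO only wells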
#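 Signal: luciferase luminescence; Assay system: CHO-XBP1 luciferase reporter cells; Amount: one thousand reporter cells per well; Dosing: 20 µM single concentration, DMSO 1%; Benchmarks: high control tunicamycin 10 µg/mL final, low control DMSO vehicle only; Schedule: 6 h compound exposure at 37 °C, 5% CO2; Evaluation: percent activation relative to tunicamycin reference.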
# A1 inh: inhibitors of the anti-apoptotic protein A1, read as caspase activation; MEF A1-2A-BIM cells, Caspase-Glo 3/7 luminescence, 3 h; percent of clofoctol response, vehicle zero; caspase activation, % (concentration not given with the values); 330,000 tested, 0.066% active; AID 2462;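 active means over half of replicate activation scores above 10%, or exactly half above 10 with the replicate mean above 10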
# CHOP inhibitor: blocks CHOP induction under ER stress | CHO-K1 CHOP-promoter luciferase, tunicamycin-induced, 15-18 h | inhibition, % at 10 µM | 220,000 tested, 3.8% active;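 active means compounds that reduced the stress-induced luciferase reporter signal by more than about 70% of percent inhibition, limit read from the data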;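 further: 0% = tunicamycin plus vehicle and 100% = wells without tunicamycin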
# Numbers without * were called inactive; x = not tested or not shown.
SMILES,UPR CHOP act,UPR XBP1 act,A1 inh,CHOP inhibitor
CC(=O)c1sc(NC(=O)c2ccc(F)cc2)nc1-c1ccccc1,5.5,5.2,-0.6,75.2*
O=C(NCc1ccco1)c1ccc(N2CCCCC2)c([N+](=O)[O-])c1,5.6,4.0,0.9,70.5*
Fc1ccc(CN2CCN(C(=S)NCCc3ccccc3)CC2)c(Cl)c1,0.4,3.0,0.9,84.8*
O=P(O)(CCCP(=O)(O)CCc1ccccc1)CCc1ccccc1,-3.0,-2.0,-1.3,x
CCc1nc(N2CCCCC2C(=O)O)c2oc3ccccc3c2n1 (stereo not drawn),-0.9,0.5,0.1,-10.7
O=C(Nc1ccc(Br)cc1)C(c1ccccc1)c1ccccc1,0.4,-0.1,-1.2,83.2*
COc1ccc(OCC(=O)O/N=C(\N)Cc2cccs2)cc1,1.5,-1.3,-0.4,31.8
Fc1ccc(CCNC(=S)Nc2ccc(F)c(Cl)c2)cc1,-1.2,-2.1,1.6,90.4*
COc1ccc(N2CCN(S(=O)(=O)CCNC(=O)COc3ccccc3)CC2)cc1,-0.7,-3.4,1.4,x
COc1ccc(/C=C2\SC(=S)N(CCC(=O)Nc3ccc(C(=O)O)cc3)C2=O)cc1,3.5,-0.2,-1.0,x
FC(F)(F)c1cc(-c2ccc(Cl)cc2)nc(NCc2cccnc2)n1,1.0,0.2,0.1,89.0*
CC(C)c1nc2sc3c(NCc4ccco4)ncnc3c2c2c1COC(C)(C)C2,1.4,7.6,-0.1,78.5*
O=c1cc(-c2ccccc2)cc(-c2ccccc2)n1CCO,-1.2,2.0,1.2,x
C=CCN(c1ccccc1C(=O)O)S(=O)(=O)c1ccc(NC(=O)OC)cc1,-0.2,-1.8,0.2,-17.8
CCOC(=O)c1ccc(NC(=O)Cc2coc3cc4c(cc23)CCC4)cc1,-0.7,-1.3,-0.1,76.7*
O=[N+]([O-])c1ccc(Nc2nc(N/N=C/c3cccc(F)c3)nc(N3CCCC3)n2)cc1,9.0,3.1,0.7,16.4
CC(=O)Nc1ccc(S(=O)(=O)N(CC(=O)NC2CC2)Cc2ccccc2)cc1,-0.1,0.5,1.5,x
O=C(Nc1cccc(C(F)(F)F)c1)C(Sc1ncnc2ccccc12)c1ccccc1 (stereo not drawn),0.5,-2.7,1.6,76.2*
CCc1ccc2[nH]c(=O)c(C(c3nnnn3CC3CCCO3)N3CCCc4ccccc43)cc2c1 (stereo not drawn),2.6,2.5,1.8,83.9*
COc1ccc(-c2c(C(F)(F)F)oc3cc(OCC(=O)Nc4ccccc4C(F)(F)F)ccc3c2=O)cc1OC,x,x,1.4,91.2*
CCn1c(-c2cc(-c3ccc(C)c(C)c3)nc3ccccc23)n[nH]c1=S,1.4,0.6,0.8,75.8*
Cc1nnc(SCC(=O)NNC(=O)c2ccccc2)n1Cc1ccccc1,0.1,-1.4,1.1,x
O=C(CCCSc1nc2ccccc2c(=O)[nH]1)c1ccc(F)cc1,1.2,-3.4,-1.8,79.0*
Cc1cc(C)c(Cn2cnc(-c3ccc([N+](=O)[O-])cc3)c2)c(C)c1,-0.7,-6.1,1.1,76.3*
COc1nc(N2CCOCC2)nc(C)c1[N+](=O)[O-],2.4,0.2,0.2,21.5
SMILES,UPR CHOP act,UPR XBP1 act,A1 inh,CHOP inhibitor
COCCn1c(C)cc(C2=NNC(=Nc3ccccc3F)SC2)c1C,-4.9,-5.6,-1.4,70.0*
O=C(NC(NC(=S)Nc1cccc(Cl)c1)C(Cl)(Cl)Cl)OCc1ccccc1 (stereo not drawn),-2.1,6.0,-0.4,109.3*
COc1cc(/C=N/O)c(Br)cc1OCC(=O)Nc1ccccc1C,1.8,1.6,0.5,32.9
CCCc1cc(=O)[nH]c(N2CCN(Cc3ccc4c(c3)OCO4)CC2)n1,x,x,-0.5,x
COc1ccc2c(c1)[nH]c1c(=O)n(/N=C/c3ccc(OC)c(CN4CCCCC4)c3)cnc12,2.1,-1.6,-0.5,6.8
CCCCCn1cnc2c(sc3nc4c(cc32)CSC(C)(C)C4)c1=O,7.0,-0.5,-1.5,8.5
Cc1ccc(C(=O)CC(=O)COc2ccc(Cl)cc2)cc1,-0.4,-2.5,-0.1,92.5*
CCCCNc1oc(-c2ccc(OC)cc2)nc1S(=O)(=O)c1ccccc1,1.0,-0.7,1.7,71.8*
O=S1(=O)N=C(Nc2ccc(S(=O)(=O)N3CCCCC3)cc2)c2ccccc21,-1.2,-5.3,0.3,92.0*
CC(=O)c1sc(NC(=O)c2ccccc2F)nc1-c1ccccc1,4.9,4.8,-3.5,-16.1
CC(=O)N1CCN(c2ccc(NC(=S)NC(=O)COc3ccc(C(C)(C)C)cc3)cc2)CC1,6.8,-1.4,-0.9,76.3*
CCn1ncc(Br)c1C(=O)Nc1nccs1,-1.6,-4.1,0.7,76.9*
Cc1c(NC(=O)c2ccc3c(c2)OCO3)cccc1-c1nc2ccccc2o1,0.6,-1.9,0.3,-8.2
CC12CCC(C/C1=N/NC(=O)Nc1ccccc1)C2(C)C (stereo not drawn),2.1,3.8,-0.8,89.6*
O=C(Nc1nc(-c2ccccn2)cs1)C12CC3CC(CC(O)(C3)C1)C2,0.5,-3.5,1.2,1.0
Cc1cc(C)n(-c2nc(NC(C)C)nc(NC(C)C)n2)n1,36.1,10.3,1.6,-168.4
COc1ccc([N+](=O)[O-])cc1N(CC(=O)N1CCCCC1)S(C)(=O)=O,2.1,-2.7,0.1,14.8
O=S(=O)(c1ccccc1)N1CCN(C(c2ccccc2)c2ccc(OC(F)(F)F)cc2)CC1 (stereo not drawn),2.4,1.2,-0.7,x
O=C(O)c1ccccc1NC(=O)C1C2C=CC(C2)C1C(=O)O (stereo not drawn),-2.3,-3.9,-0.2,x
CCn1cc(C(=O)O)c(=O)c2cc(F)c(N3CCN(S(=O)(=O)c4ccc(Br)cc4)CC3)cc21,6.6,12.0,0.1,76.5*
CCN(CC)CC(=O)N1c2ccccc2Sc2ccc(Cl)cc21,1.3,0.8,0.3,16.9
CC(=O)N(/N=C/c1cccc(C)c1)c1nc(-c2ccc(Br)cc2)cs1,-0.5,0.2,-0.4,95.2*
CC1CCCN(Cc2c(O)ccc3c(=O)c(-c4nc5ccccc5s4)c(N)oc23)C1 (stereo not drawn),3.4,0.3,-0.9,10.2
COc1cccc(CC(=O)NCC2(N3CCCCC3)CCCCC2)c1,0.9,0.7,-0.1,5.4
S=C(NCCC(c1ccccc1)c1ccccc1)Nc1ccc(Cl)cc1,0.5,-1.0,1.0,78.0*
SMILES,UPR CHOP act,UPR XBP1 act,A1 inh,CHOP inhibitor
COc1ccccc1NS(=O)(=O)c1cc(C(=O)NCc2ccncc2)ccc1C,-0.1,-1.8,-0.6,x
COc1ccc(CCNc2oc(COc3ccccc3F)nc2C#N)cc1,-0.2,0.6,0.2,86.6*
O=C1OC(c2ccccc2)=C/C1=C/N1CCCCC1,3.2,1.9,-0.5,29.2
CCc1c(C)[nH]c(C(=O)OCc2ccccc2)c1C,x,x,x,78.5*
COc1ccc(/C=C2\SC(=S)N(CCC(=O)Nc3cccc(O)c3)C2=O)cc1,11.5,0.0,x,x
COc1ccc(-c2noc(Cc3ccccc3OC)n2)cc1,-0.7,1.9,-0.1,92.3*
